Measured values from ChEMBL document CHEMBL4052614, “Novel 3',5'-diprenylated chalcones inhibited the proliferation of cancer cells in vitro by inducing cell apoptosis and arresting cell cycle phase” (Eur J Med Chem, 2017).
Calls of active or inactive are those of the source. The rule behind the calls is not given here.

Key:
PC-3 [1] = test: Growth inhibition of human PC3 cells at 5 umol/L after 48 hrs by MTT assay relative to control; type: functional; conditions: PC-3, 48 h, read-out: GI
How it was run: (§1)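 Cells kept in DMEM/10% FBS at 37 °C, 5% CO2, seeded at 4×10^3–8×10^3 cells/well, 24 h attachment, then 48 h with compound at 5 µmol/L. MTT (5 mg/mL solution) added for 4 h at 37 °C, formazan taken up in DMSO, A490 read. Percent inhibition as mean ± SD of three independent experiments. Doxorubicin as positive control.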

MDA-MB-231 [2] = test: Growth inhibition of human MDA-MB-231 cells at 5 umol/L after 48 hrs by MTT assay relative to control; type: functional; conditions: MDA-MB-231, 48 h, read-out: GI; how it was run: as §1
K562 [3] = test: Growth inhibition of human K562 cells at 5 umol/L after 48 hrs by MTT assay relative to control; type: functional; conditions: K562, 48 h, read-out: GI; how it was run: as §1
PC-3 [4] = test: Cytotoxicity against human PC3 cells after 48 hrs by MTT assay; type: functional, cell-based
How it was run: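 Cells kept in DMEM/10% FBS at 37 °C, 5% CO2, seeded at 4×10^3–8×10^3 cells/well and left 24 h to adhere. Exposed 48 h to a range of concentrations. MTT (5 mg/mL solution) added for 4 h at 37 °C, formazan dissolved in DMSO, absorbance read at 490 nm. IC50 derived from concentration–inhibition relation. Doxorubicin as positive control.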

MDA-MB-231 [5] = test: Induction of morphological changes in human MDA-MB-231 cells assessed as increase in cell rounding at 5 umol/L after 48 hrs by inverted microscopic method; type: functional, cell-based
How it was run: (§2)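 Cells cultured in DMEM/10% FBS at 37 °C, 5% CO2. Exposed 48 h to 5 µmol/L compound alongside DMSO controls. Morphology (cell number, rounding, spacing, apoptotic bodies, spindle shape) observed under an inverted microscope with CCD camera.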

PC-3 [6] = test: Induction of morphological changes in human PC3 cells assessed as increase in cell rounding at 5 umol/L after 48 hrs by inverted microscopic method; type: functional, cell-based
How it was run: (§3)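 PC3 cells were kept in DMEM with 10% FBS, penicillin and streptomycin at 37 °C under 5% CO2, and were passaged at least 3 times after thawing. Cells were seeded at 4 × 10^3 to 8 × 10^3 cells/well and left to adhere for 24 h. They were then exposed to 5 µmol/L compound for 48 h. Morphology was viewed by inverted microscope against DMSO-treated controls.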

K562 [7] = test: Induction of morphological changes in human K562 cells assessed as increase in cell rounding at 5 umol/L after 48 hrs by inverted microscopic method; type: functional, cell-based; how it was run: as §2
MDA-MB-231 [8] = test: Induction of apoptosis in human MDA-MB-231 cells assessed as spindle like formation at 5 umol/L after 48 hrs by inverted microscopic method; type: functional, cell-based; how it was run: as §2
PC-3 [9] = test: Induction of apoptosis in human PC3 cells assessed as viable cells at 5 umol/L after 48 hrs by annexin V-FITC/propidium iodide staining based flow cytometry (reference value: 86.7%); type: functional; conditions: PC-3, 48 h, read-out: Activity
PC-3 [10] = test: Induction of apoptosis in human PC3 cells assessed as early apoptotic cells at 5 umol/L after 48 hrs by annexin V-FITC/propidium iodide staining based flow cytometry (reference value: 4%); type: functional
MDA-MB-231 [11] = test: Induction of apoptosis in human MDA-MB-231 cells assessed as viable cells at 5 umol/L after 48 hrs by annexin V-FITC/propidium iodide staining based flow cytometry (reference value: 91.3%); type: functional; conditions: MDA-MB-231, 48 h, read-out: Activity
MDA-MB-231 [12] = test: Induction of apoptosis in human MDA-MB-231 cells assessed as necrotic cells at 5 umol/L after 48 hrs by annexin V-FITC/propidium iodide staining based flow cytometry (reference value: 3.4%); type: functional
K562 [13] = test: Induction of apoptosis in human K562 cells assessed as early apoptotic cells at 5 umol/L after 48 hrs by annexin V-FITC/propidium iodide staining based flow cytometry (reference value: 4%); type: functional
K562 [14] = test: Induction of apoptosis in human K562 cells assessed as late apoptotic cells at 5 umol/L after 48 hrs by annexin V-FITC/propidium iodide staining based flow cytometry (reference value: 2.3%); type: functional
K562 [15] = test: Induction of apoptosis in human K562 cells assessed as necrotic cells at 5 umol/L after 48 hrs by annexin V-FITC/propidium iodide staining based flow cytometry (reference value: 1.2%); type: functional
HEL [16] = test: Induction of apoptosis in HEL cells assessed as viable cells at 5 umol/L after 48 hrs by annexin V-FITC/propidium iodide staining based flow cytometry (reference value: 93.1 to 94%); type: functional; conditions: Homo sapiens, read-out: Activity
HEL [17] = test: Induction of apoptosis in HEL cells assessed as necrotic cells at 5 umol/L after 48 hrs by annexin V-FITC/propidium iodide staining based flow cytometry (reference value: 0.3 to 1%); type: functional, Homo sapiens
PC-3 [18] = test: Cell cycle arrest in human PC3 cells assessed as increase in G1 phase accumulation at 5 umol/L after 48 hrs by propidium iodide staining based flow cytometric method; type: functional
How it was run: (§4)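 Cells grown in DMEM with 10% FBS and penicillin/streptomycin at 37 °C, 5% CO2, and passaged at least 3 times after thawing. Treated 48 h at 5 µmol/L, DMSO-treated controls. Harvested by trypsin, PBS-washed, fixed in ice-cold ethanol, blocked 1 h at 4 °C in 5% BSA/PBS, RNase 1 µg/mL 30 min at 37 °C, PI 20 µg/mL final. Phase percentages read from PI histograms. Mean ± SD, three independent experiments.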

MDA-MB-231 [19] = test: Cell cycle arrest in human MDA-MB-231 cells assessed as decrease in S phase accumulation at 5 umol/L after 48 hrs by propidium iodide staining based flow cytometric method; type: functional; how it was run: as §4
K562 [20] = test: Cell cycle arrest in human K562 cells assessed as decrease in G2 phase accumulation at 5 umol/L after 48 hrs by propidium iodide staining based flow cytometry; type: functional; how it was run: as §4
HEL [21] = test: Induction of morphological changes in HEL cells assessed as formation of apoptotic bodies at 5 umol/L after 48 hrs by inverted fluorescence microscopic analysis; type: functional, cell-based; conditions: Homo sapiens; how it was run: as §2
HEL [22] = test: Induction of morphological changes in HEL cells assessed as reduction in cell number at 5 umol/L after 48 hrs by inverted fluorescence microscopic analysis; type: functional, cell-based; conditions: Homo sapiens; how it was run: as §2
PC-3 [23] = test: Induction of morphological changes in human PC3 cells assessed as increase in intracellular space at 5 umol/L after 48 hrs by inverted microscopic method; type: functional, cell-based; how it was run: as §3
PC-3 [24] = test: Induction of apoptosis in human PC3 cells assessed as effect on cell adherence at 5 umol/L after 48 hrs by inverted microscopic method; type: functional, cell-based; how it was run: as §2
PC-3 [25] = test: Potency index, ratio of compound effect to (E)-2-Hydroxy-4,4-dimethoxy-3,5-diprenylchalcone effect for growth inhibition of human PC3 cells; type: functional
MDA-MB-231 [26] = test: Potency index, ratio of compound effect to (E)-2-Hydroxy-4,4-dimethoxy-3,5-diprenylchalcone effect for growth inhibition of human MDA-MB-231 cells; type: functional
K562 [27] = test: Potency index, ratio of compound effect to (E)-2-Hydroxy-4,4-dimethoxy-3,5-diprenylchalcone effect for growth inhibition of human K562 cells; type: functional
MDA-MB-231 [28] = test: Induction of morphological changes in human MDA-MB-231 cells assessed as reduction in number of apoptotic bodies at 5 umol/L after 48 hrs by inverted microscopic method

COc1c(CC=C(C)C)cc(C(=O)/C=C/c2cccnc2)c(O)c1CC=C(C)C
inhibition of growth at 5 µM (PC-3 [1]): 90.4% | inhibition of growth at 5 µM (MDA-MB-231 [2]): 83.4% | inhibition of growth at 5 µM (K562 [3]): 86.2% | Activity (PC-3 [4]): Dose-dependent effect | IC50 (PC-3 [4]; PC-3, 48 h): 2920 nM | Activity (MDA-MB-231 [5]): Active | Activity (PC-3 [6]): Active | Activity (K562 [7]): Active | Activity (MDA-MB-231 [8]): Active | viability at 5 µM (PC-3 [9]): 44.9% | Activity (PC-3 [10]): 1.8% | viability at 5 µM (MDA-MB-231 [11]): 35.2% | Activity (MDA-MB-231 [12]): 14.1% | Activity (K562 [13]): 10.1% | Activity (K562 [14]): 14.6% | Activity (K562 [15]): 11.3% | viability at 5 µM (HEL [16]): 82.4% | Activity (HEL [17]): 4.9% | Activity (PC-3 [18]): Active | Activity (MDA-MB-231 [19]): Active | Activity (K562 [20]): Active | Activity (HEL [21]): inactive | Activity (HEL [22]): Active | Activity (PC-3 [23]): Active | Activity (PC-3 [24]): Active | Ratio (PC-3 [25]): 3 - 4 | Ratio (MDA-MB-231 [26]): 3 - 4 | Ratio (K562 [27]): 3 - 4 | Activity (MDA-MB-231 [28]): Active
